In ChEMBL document CHEMBL4052820, “RNA G-Quadruplexes in Kirsten Ras (KRAS) Oncogene as Targets for Small Molecules Inhibiting Translation” (J Med Chem, 2017):
The source made the active and inactive calls. The rule behind the calls is not given here.

What was measured:
[1] = Binding affinity to human KRAS utr-4 G-quadruplex RNA by fluorescence titration method
[2] = Binding affinity to human KRAS utr-1 G-quadruplex RNA by fluorescence titration method
Outline: (§1)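 KD was obtained from fluorescence titrations of ligand with G4 RNA in 50 mM Tris-HCl, pH 7.4, 100 mM KCl.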

[3] = Drug uptake in cytoplasm of human PANC1 at 3 uM after 4 hrs by Syto-14 fluorescent dye-based confocal microscopic method; assay type: ADME
PANC-1 [4] = test: Inhibition of colony formation in human PANC1 cells at 0.25 to 0.5 uM after 18 days by methylene blue assay relative to control; assay type: functional
Outline: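 Panc-1 cells were plated in 60 mm dishes with compound. After 18 days they were fixed and stained 10 min with 2.5% methylene blue in 50% ethanol. Colonies of more than 50 cells were counted.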

[5] = Binding affinity to human KRAS utr-z G-quadruplex RNA by fluorescence titration method; outline: as §1
[6] = Selectivity ratio of Kd for WC RNA hairpin (unknown origin) to Kd for human KRAS utr-4 G-quadruplex RNA
Homo sapiens [7] = species on record: Homo sapiens; test: Stabilization of human KRAS 5'-UTR G-quadruplex RNA in human PANC1 cells assessed as inhibition of translation by measuring levels of KRAS protein at 1.6 uM after 48 hrs by Western blot method relative to control; assay type: cell-based; parameters: scale not given: the % may be the effect or the level left
Outline: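 Panc-1 lysates (15 μg protein) were run on 12% SDS-PAGE and transferred to nitrocellulose. Membranes were blocked with 5% BSA in PBS-0.05% Tween and probed overnight at 4 °C with rabbit polyclonal anti-KRAS (1:250) and mouse anti-actin. HRP-conjugated secondaries were applied for 1 h, with chemiluminescent detection.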

Homo sapiens [8] = species on record: Homo sapiens; test: Stabilization of human KRAS 5'-UTR G-quadruplex RNA transfected in human PANC1 cells assessed as inhibition of translation at 0.3 to 1.6 uM preincubated for 6 hrs followed by transfection measured after 48 hrs by dual-glo luciferase reporter gene assay; assay type: cell-based
Outline: (§2)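 Panc-1 cells (20 × 10^3) were treated the next day for 6 h. They were then transfected with jet-PEI using 10 ng Renilla reporter under the KRAS promoter including the 5′-UTR, plus 200 ng Firefly plasmid under a G4-mutated HRAS promoter. Dual-Glo luminescence was read 48 h later. Renilla/Firefly is given as T/C × 100 against untreated cells.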

Homo sapiens [9] = species on record: Homo sapiens; test: Stabilization of human KRAS 5'-UTR G-quadruplex RNA transfected in human PANC1 cells assessed as inhibition of translation at 0.07 to 0.33 uM preincubated for 6 hrs followed by transfection measured after 48 hrs by dual-glo luciferase reporter gene assay; assay type: cell-based; outline: as §2
Homo sapiens [10] = species on record: Homo sapiens; test: Stabilization of human KRAS utr-c G-quadruplex RNA assessed as change in melting temperature at 1 to 4 ligand to RNA ratio after 1 hr by UV-visible spectrophotometer
Outline: (§3)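 UV-melting curves of the G4 RNA were recorded at 260 and 296 nm in a 0.5 cm cuvette, in 50 mM Tris-HCl pH 7.4, 100 mM KCl. Ligand was tested at ligand/G4 ratio r = 1, 2 and 4. ΔTM is the TM increase over RNA alone.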

[11] = Selectivity ratio of Kd for WC RNA hairpin (unknown origin) to Kd for human KRAS utr-z G-quadruplex RNA
PANC-1 [12] = test: Inhibition of metabolic activity in human PANC1 cells after 72 hrs by resazurin assay; assay type: functional, cell-based; details: PANC-1, 72 h
Outline: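 Panc-1 cells were seeded at 10 × 10^3/well, treated after 1 day, incubated 72 h, then assayed with resazurin for metabolic activity. IC50 was reported.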

[13] = Binding affinity to WC RNA hairpin (unknown origin) by fluorescence titration method
[14] = Selectivity ratio of Kd for WC RNA hairpin (unknown origin) to Kd for human KRAS utr-1 G-quadruplex RNA
Cytomegalovirus = test: Stabilization of CMV promoter lacking KRAS 5'-UTR G-quadruplex RNA transfected in human PANC1 cells assessed as inhibition of translation at 0.15 to 0.6 uM preincubated for 6 hrs followed by transfection measured after 48 hrs by dual-glo luciferase reporter gene assay; assay type: cell-based
Outline: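 Renilla reporter pRL-CMV lacks the KRAS 5′-UTR. Panc-1 cells were pretreated 6 h, then cotransfected (10 ng) with 200 ng Firefly plasmid under a G4-mutated HRAS promoter. Dual-Glo was read after 48 h, expressed as Renilla/Firefly T/C × 100 versus untreated cells.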

PANC-1 [15] = test: Induction of apoptosis in human PANC1 cells assessed as activation of caspase-3/7 at 0.8 to 1.6 uM; assay type: functional, cell-based
Outline: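 Caspase-3/7 activity in treated Panc-1 cells was read with a homogeneous fluorogenic caspase-3/7 kit per the manufacturer.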

Homo sapiens [16] = species on record: Homo sapiens; test: Stabilization of human KRAS 5'-UTR G-quadruplex RNA at 3'-end of CMV promoter transfected in human PANC1 cells assessed as inhibition of translation preincubated for 6 hrs followed by transfection measured after 48 hrs by dual-glo luciferase reporter gene assay; assay type: cell-based
Outline: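 Renilla reporter pRL-CMV-UTR carries the 192-nt KRAS 5′-UTR inserted downstream of the CMV promoter. Panc-1 cells were pretreated 6 h (0–1.6 μM), then cotransfected (10 ng) with 200 ng Firefly plasmid under a G4-mutated HRAS promoter. Dual-Glo was read after 48 h, expressed as Renilla/Firefly T/C × 100.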

Homo sapiens [17] = species on record: Homo sapiens; test: Stabilization of human KRAS utr-1 G-quadruplex RNA assessed as change in melting temperature at 1 to 4 ligand to RNA ratio after 1 hr by UV-visible spectrophotometer; outline: as §3
PANC-1 [18] = test: Downregulation of KRAS mRNA expression in human PANC1 cells at 1.6 uM after 6 to 24 hrs by qRT-PCR method relative to control; assay type: functional
Outline: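 Panc-1 cells were seeded at 18 × 10^3/well and treated the next day. Total RNA was extracted 6 and 24 h later. cDNA was made with oligo-dT plus random hexamers and M-MLV reverse transcriptase (1 h, 37 °C). Multiplex probe qPCR measured KRAS against HPRT and β2-microglobulin (50 cycles: 10 s 95 °C, 60 s 58 °C).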

[19] = Drug uptake in human PANC1 cells at 3 uM after 4 hrs by flow cytometric method; assay type: ADME, cell-based; details: panc-1, 4 h
Outline: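 Panc-1 cells were seeded at 5 × 10^4/well and exposed the next day to 3 μM compound for 4 h. Cells were trypsinized, resuspended in PBS and analysed at once by flow cytometry (488 nm excitation, FL3 680 nm, log scale), at least 10^4 cells per sample, gated on FSC/SSC.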

Homo sapiens [20] = species on record: Homo sapiens; test: Stabilization of human KRAS utr-z G-quadruplex RNA assessed as change in melting temperature at 1 to 4 ligand to RNA ratio after 1 hr by UV-visible spectrophotometer; outline: as §3
Homo sapiens [21] = species on record: Homo sapiens; test: Stabilization of human KRAS utr-1 G-quadruplex RNA assessed as change in melting temperature at 4 ligand to RNA ratio after 1 hr in presence of 5 or 10 fold excess 21 mer RNA duplex by UV-visible spectrophotometer
Outline: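 The utr-1 G4 RNA was UV-melted with ligand at ligand/G4 ratio r = 4, with a 5- or 10-fold excess of 21-mer RNA duplex added to test quadruplex-over-duplex competition.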

PANC-1 [22] = test: Induction of apoptosis in human PANC1 cells at 1.6 uM after 72 hrs by annexin V/propidium iodide staining-based flow cytometric method (reference value: 1.2%); assay type: functional
Outline: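 Panc-1 cells were exposed to 1.6 μM compound for 72 h, stained with FITC-annexin V and propidium iodide, and apoptotic cells counted by flow cytometry.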

[23] = Binding affinity to human KRAS promoter G-quadruplex DNA by fluorescence titration method

Kd [1] [nM]	Kd [2] [nM]	Drug uptake [3]	Kd [5] [nM]	Selectivity ratio [6]	ΔTm (Homo sapiens [10]) [°C]	Selectivity ratio [11]	IC50 (PANC-1 [12]) [nM]	Kd [13] [nM]	Selectivity ratio [14]	ΔTm (Homo sapiens [17]) [°C]	Drug uptake [19]	ΔTm (Homo sapiens [20]) [°C]	Kd [23] [nM]	SMILES	Activity (Homo sapiens [7]) [%]	inhibition (Homo sapiens [8])	Activity (PANC-1 [15])	Activity (PANC-1 [18])	Activity (PANC-1 [22]) [%]	also measured
96	75	Active	251	2 to 6	< 32	2 to 6	260	514	2 to 6	< 32	Active	< 32	626	NCCNc1c2c(c(NCCN)c3occc13)C(=O)c1ccccc1C2=O	< 10	Dose-dependent effect	Active	50%	32.5	inhibition (INH) (PANC-1 [4]): 80%; inhibition (Homo sapiens [9]): Dose-dependent effect; inhibition (Cytomegalovirus): inactive; inhibition (Homo sapiens [16]): Dose-dependent effect; Activity (Homo sapiens [21]): Active
–	–	Active	–	–	–	–	–	–	–	–	–	–	–	N=C(N)NCCNc1c2c(c(NCCNC(=N)N)c3occc13)C(=O)c1ccccc1C2=O	–	–	inactive	inactive	–	–
–	–	–	–	–	–	–	–	–	–	–	–	–	–	N=C(N)NCCNc1c2c(c(NCCNC(=N)N)c3sccc13)C(=O)c1ccccc1C2=O	–	–	inactive	inactive	–	–
83	91	–	294	2 to 6	< 20	2 to 6	900	482	2 to 6	< 20	Active	< 20	278	NCCNc1c2c(c(NCCN)c3sccc13)C(=O)c1ccccc1C2=O	< 10	Dose-dependent effect	Active	inactive	20.6	–
